Results: ChEMBL document CHEMBL4513216, “Probing the Open Global Health Chemical Diversity Library for Multistage-Active Starting Points for Next-Generation Antimalarials” (ACS Infect Dis, 2020)

Assay: Toxicity liver stage against HepG2, at 10uM
Type: cell-based
Parameters: test concentration 10 uM, cell line HepG2-A16-CD81EGFP
Settings: human, HepG2-A16-CD81EGFP cells; read-out: INHIBITION
How it was run: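 Uninfected HepG2-A16-CD81EGFP cells, 3 × 10^3 per well, 1536-well, plated on prespotted compound at 10 μM final, parasite-free screening media added to match infected plates; puromycin 10 μM positive, DMSO 0.5% negative; run in parallel with 48 h PbLuc assay at 37 °C, 5% CO2; viability by CellTiter-Glo luminescence, normalized to controls.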

SMILES | cytotoxicity at 10 µM [%]
COCCCNC(=O)Cn1c(C)cc(=O)n2nc(-c3cccs3)nc12 | 2.05
Cc1ccc2oc(SCC(=O)NC(C)(C)C)nc2n1 | -0.3
O=C(C1CC1)N1CCN2C[C@@H](CO)[C@H](c3ccccc3)[C@H]2C1 | 8.52
N#Cc1cccc(C(=O)N2CC(c3nc(-c4cccnc4)no3)C2)c1 | -6.03
CCOc1cc(CNCCCn2ccnc2)cc(Cl)c1OC | -5.21
Cc1cc(=O)n2c3c(cc(S(=O)(=O)NC4CC4)cc13)CCC2 | -32.3
CN1CCCC(Cc2ccnc3ccncc23)CC1 (stereo unspecified) | -0.336
O=C(Nc1cccnc1N1CCSCC1)c1ccc2c(c1)OCO2 | -6.14
Cc1nc(CN(C)C2CCN(CC(=O)N(C)CCC#N)C2)no1 (stereo unspecified) | -3.6
COc1cc(CNCCC(N)=O)c2c(c1)CC(C)O2 (stereo unspecified) | 8.41
CNC(=O)CS(=O)(=O)NC1CCC(C)CC1 (stereo unspecified) | -8.18
N#CCCN(C(=O)CCc1cccnc1)c1ccc2c(c1)OCCO2 | -5.34
O=C(Nc1ccccc1)C1CCN(C(=O)COc2ccccc2F)CC1 | 8.94
CC(C)N(C)CC(=O)Nc1ccc(-n2ccc(C(N)=O)n2)cc1 | -3.54
COc1ccc(OC)c(C(C)NC(=O)Nc2nnc(C)s2)c1 (stereo unspecified) | 14.7
CC(NC(=O)Cc1ccccc1F)C(=O)N1CCS(=O)(=O)CC1 (stereo unspecified) | 8.68
COCCN(Cc1ccc(F)cc1Cl)C(=O)c1cc(C)no1 | 8.75
CN(Cc1ccccc1NCc1cccnc1)C(=O)c1cccs1 | 0.205
CN1CC(NC(=O)Cc2csc(C(C)(C)C)n2)CCC1=O (stereo unspecified) | 1.82
CC(NCc1cnn(C)c1)c1ccc(OCc2nccn2C)cc1 (stereo unspecified) | -7.16
CN(C)Cc1ccc(CNC(=O)NCC2(C)CCCS2)cc1 (stereo unspecified) | -12.9
CC(C)n1nccc1NC(=O)CN1CCc2sccc2C1 | 0.583
CCOC(C)c1noc(CN(C)C(=O)c2ccncc2)n1 (stereo unspecified) | 14.5

SMILES | cytotoxicity at 10 µM [%]
Cc1nc(CN2CCC3(C2)CN(C(=O)c2ccc[nH]2)C3)cs1 | -112
Cc1cccc(S(=O)(=O)N2C[C@@H]3C[C@@H](c4nc(C)no4)O[C@@H]3C2)c1 | -1.05
Cn1ccc(-c2cc(C(=O)N3CCCCC3)c3ccccn23)n1 | -45.7
O=C1NC2(CCN(Cc3cccnc3)CC2)CC1c1ccncc1 (stereo unspecified) | 5.33
Nc1cc(C(=O)N2CCCC(C(=O)CCc3ccccc3)C2)ccn1 (stereo unspecified) | -6.97
COCCc1nc(CSc2ccncc2)n(C)n1 | -5.93
Cc1ccc2cc(CN(C)Cc3ccncn3)c(=O)[nH]c2c1 | 10.3
CCC1CCC(NCCN2CCOCC2)CC1 (stereo unspecified) | 3.62
CC(C)[C@H]1CN(c2cnccn2)C[C@@H]1NC(=O)C1(C#N)CCOCC1 | -6.35
CN(C)CCn1ccnc1C1CCCN(c2nccc3ccccc23)C1 (stereo unspecified) | -7.55
COc1cccc(OCCN2CC[C@@](O)(C3CCOCC3)[C@H](C)C2)c1 | -7.03
Cc1nccn1CCCN1CCCC(c2ccccc2)C1 (stereo unspecified) | -24.8
COC(=O)NCC(=O)N(C)Cc1csc(-c2cccs2)n1 | -2.67
CN1CC2(CCN(c3ncnc4c3CCNC4)CC2)OC1=O | -3.2
CN1CCC(Oc2ccc(-n3ccnc3-c3ccncc3)cc2)CC1 | -3.05
Cc1nc(CN2CCCC2c2noc(C3CC3)n2)oc1C (stereo unspecified) | -8.13
COc1ncccc1NC(=O)NC1CCOc2ccccc21 (stereo unspecified) | -7.62
O=C(Cc1n[nH]c2ccccc12)N1CCC(Nc2cccnn2)CC1 | -7.44
CN(C)C(=O)C1OC2(CCN(c3ncc(F)cn3)CC2)c2ccccc21 (stereo unspecified) | 6.27
O=C(NCC1OCCc2cn(CC3CCOCC3)nc21)c1ccsc1 (stereo unspecified) | 4.84
Cn1ncc2c1CN(Cc1ccccc1F)CC2COCC1CC1 (stereo unspecified) | 1.47
Cc1cc(C(=O)N2CCC3(CC2)C(=O)N(C)CCN3CC(C)C)c(C)o1 | -112
Cn1nnc2c1C(COCc1ccccn1)CN(Cc1ccoc1)C2 (stereo unspecified) | 5.94
